In the library only some 3.1% were active in any assay of this set; here they are far more common.
PGC1a acetyl inh: PGC1a acetylation modulation, inhibitor mode; U2OS PGC1a acetylation, AlphaScreen anti-acetyl-lysine; with virally co-expressed GCN5 acetyltransferase; actives 0.17% (n = 350,000); inhibition, % at 15.6 µM;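 active = every replicate shows inhibition of at least 40%; inconclusive = mean inhibition at least 40% but some replicate below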
PAX8 reporter: inhibitors of PAX8 transcriptional activity in RMG-I cells | RMG-I TPO-luciferase reporter, SteadyGlo, 24 h | inhibition, % at 12.6 µM | actives 1.2% (n = 360,000) | AID 652154;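 active = mean replicate inhibition at least 60% with every replicate also reaching 60%; inconclusive = only one of the two criteria is met; inactive = mean below 60% and not all replicates reaching 60%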;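 also: luciferase light reporting Pax8 driven TPO promoter activity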
FN deposition inh: fibronectin deposition inhibition | AH1F fibroblasts, Alexa488-fibronectin deposition fluorescence, overnight | inhibition, % at 12.6 µM | actives 0.086% (n = 350,000);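 active = mean inhibition across replicates of 30% or more, regardless of how many single replicates reach that level; inconclusive = mean under 30% yet at least half of replicates reach 30%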
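Material: AH1F fibroblasts assembling fluorescent fibronectin matrix; amount: 10000 AH1F cells/well; medium: DMEM, 2% serum; reagent: Alexa488-fibronectin, 24 nM final in well; dosing: single compound dose, delivered by pin transfer; incubation: 1 h adhesion, overnight exposure; detection: fluorescence after three HBSS washes, excitation 485 nm, emission 525 nm; measure: fibronectin deposition inhibition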
FGF22 binding: FGF22 (human) thermal shift binding | Q9HCT0 | actives 1.5% (n = 340,000) | recombinant FGF22 thermal shift, SYPRO orange fluorescence; percent of sucrose octasulfate shift, DMSO zero | activity (Tm shift, normalised), % at 9.99 µM;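 active = mean Tm shift, scaled 0 neutral to 100 positive control, at about 1.3% or above, every replicate too, limit read from the data; inconclusive = no clear call, values can overlap the other calls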
Target sequence (Q9HCT0 whole entry, looked up): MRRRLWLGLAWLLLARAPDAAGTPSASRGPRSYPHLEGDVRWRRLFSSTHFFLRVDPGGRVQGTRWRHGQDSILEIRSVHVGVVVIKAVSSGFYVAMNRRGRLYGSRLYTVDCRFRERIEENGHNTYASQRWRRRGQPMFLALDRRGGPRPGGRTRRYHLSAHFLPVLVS
HIV Env fusion: blocks HIV Env-driven cell-cell fusion | HeLa-JRFL Env/CEM21 cell fusion, luciferase | inhibition, % at 12.3 µM | actives 1.1% (n = 360,000);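 active = mean replicate inhibition score of at least 50 and every replicate individually at or above 50; inconclusive = only one of the two criteria met; inactive = mean below 50 and not all replicates reaching 50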
EWS-Fli block: inhibitors of EWS/Fli oncoprotein transcriptional activity; A673 NR0B1-luciferase reporter, viability-normalised; inhibition, % at 12.6 µM; actives 0.67% (n = 350,000);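 active = mean inhibition of at least 50% after viability correction, with every replicate also passing that limit; inconclusive = mean reaches 50% but only one of two replicates passes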;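 also: firefly luciferase signal divided by Alamar Blue viability fluorescence both relative to DMSO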
DNA binding: DNA binding small molecules. shares compounds with EWS-Fli block. salmon sperm DNA acridine orange fluorescence polarization. AC35, µM (titrated, usually from 68 µM). actives 2% (n = 640). AID 720586;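 active = fitted curve reaches a 35% signal fall AC35 below twice the sample's top valid tested dose, actives reach about 48 µM in these data; inactive = the rest, including activity in the rising direction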;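 also: lower polarization ratio signals compound binding to DNA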
Numbers stand for hits.

O=C(O)c1cccc(NC(CNS(=O)(=O)c2ccc(Cl)cc2)c2ccccc2)c1 (stereo unspecified) was read as PGC1a acetyl inh inactive, PAX8 reporter inactive, FN deposition inh inactive, FGF22 binding inactive, HIV Env fusion inactive and EWS-Fli block inactive.
For O=C(Nc1ccc2c(c1)[C@H]1C[C@H](CC(=O)N3CCOCC3)O[C@@H](CO)[C@H]1O2)NC1CCCC1 the results were PGC1a acetyl inh inactive, PAX8 reporter inactive, FN deposition inh inactive, FGF22 binding inactive and EWS-Fli block inactive.
Cc1ccc(OCCNC(=O)c2cccc(S(=O)(=O)NCc3ccccc3)c2)cc1 was read as PGC1a acetyl inh inactive, PAX8 reporter inactive, FN deposition inh inactive, FGF22 binding inactive, HIV Env fusion inactive, EWS-Fli block 56.0 and DNA binding inactive.
For COc1ccc2oc(C(=O)NCCc3ccccc3)c(C)c2c1 the results were PGC1a acetyl inh inactive, PAX8 reporter inactive, FN deposition inh inactive, FGF22 binding inactive, HIV Env fusion inactive, EWS-Fli block 69 and DNA binding inactive.
`CN1c2ccc(-c3ccc(C#N)cc3)cc2[C@H]2[C@H](CCN2S(=O)(=O)c2cccc(F)c2)[C@H]1CO` gave PGC1a acetyl inh inactive, PAX8 reporter inconclusive, FN deposition inh inactive, FGF22 binding inactive, EWS-Fli block 60.0 and DNA binding inactive.
For COc1ccc(C#Cc2cnc3c(c2)C(=O)N([C@@H](C)CO)C[C@@H](C)[C@H](CN(C)C(=O)Nc2cccc(OC)c2)O3)cc1 the results were PGC1a acetyl inh inactive, FN deposition inh inactive, HIV Env fusion inactive and EWS-Fli block inactive.
O=C(C[C@H]1CC[C@@H]2[C@H](COC[C@@H](O)CN2C(=O)c2ccncc2)O1)NCc1cccc(F)c1 was read as PGC1a acetyl inh inactive, PAX8 reporter inactive, FN deposition inh inactive, FGF22 binding inactive, HIV Env fusion inactive and EWS-Fli block inactive.
Screening Cc1ccc(Cc2c(-c3ccco3)nc3c(C)cc(Br)cn23)cc1 returned PGC1a acetyl inh inactive, PAX8 reporter inactive, FN deposition inh inactive, FGF22 binding inactive, HIV Env fusion inactive, EWS-Fli block 54.4 and DNA binding inactive.
For COc1ccc(S(=O)(=O)N2CC[C@@H]3[C@H](CO)Nc4ccc(-c5ccc(C#N)cc5)cc4[C@@H]32)cc1 the results were PGC1a acetyl inh inactive, PAX8 reporter inactive, FN deposition inh inactive, FGF22 binding inactive, EWS-Fli block 56.7 and DNA binding inactive.
For CCC(=O)N1C[C@H](O)COC[C@H]2O[C@@H](CC(=O)N3CCCCC3)CC[C@@H]21 the results were PGC1a acetyl inh inactive, PAX8 reporter inactive, FN deposition inh inactive, FGF22 binding inactive, HIV Env fusion inactive and EWS-Fli block inactive.
For Cc1c(Cl)cccc1NC(=O)CCC(=O)N/N=C/c1ccc[nH]1 the results were PAX8 reporter inactive, FN deposition inh inactive, FGF22 binding inactive, EWS-Fli block 58 and DNA binding inactive.
For COc1ccc(NC(=S)N=Nc2c(O)[nH]c3ccccc23)cc1 the results were PGC1a acetyl inh inactive, PAX8 reporter inactive, FN deposition inh inactive, FGF22 binding inactive, HIV Env fusion inactive, EWS-Fli block 55.5 and DNA binding inactive.
`O=C(C[C@H]1CC[C@H]2[C@@H](COC[C@@H](O)CN2Cc2ccccc2)O1)NCc1ccccc1Cl` gave PGC1a acetyl inh inactive, PAX8 reporter inactive, FN deposition inh inactive, FGF22 binding inactive and EWS-Fli block inactive.
For COc1cc2oc3cc(C#Cc4ccc(N)cc4)ccc3c(=O)c2cc1OC the results were PGC1a acetyl inh inactive, PAX8 reporter inactive, FN deposition inh inactive, FGF22 binding inactive, HIV Env fusion inconclusive, EWS-Fli block 55 and DNA binding inactive.
Screening Cc1ccc(CN(C)C(=O)c2ccccc2Sc2ccccc2C#N)cc1 returned PGC1a acetyl inh inactive, PAX8 reporter inactive, FN deposition inh inactive, FGF22 binding inactive, HIV Env fusion inactive and EWS-Fli block inactive.
N=c1c2c(n(Cc3ccc(Cl)cc3)c3c1CCC3)CCC2 was read as PGC1a acetyl inh inactive, FGF22 binding inactive and EWS-Fli block inactive.
`CC(=O)c1ccc(N=C2C(=O)Nc3ccccc32)cc1` gave PGC1a acetyl inh inactive, PAX8 reporter inactive, FN deposition inh inactive, FGF22 binding inactive, HIV Env fusion inactive, EWS-Fli block 54.3 and DNA binding inactive.
For COc1ccc(C(=O)Nc2cccc(C(=O)N/N=C/c3ccc(OC)cc3OC)c2)cc1 the results were PAX8 reporter inactive, FN deposition inh inactive, FGF22 binding inactive, HIV Env fusion inactive, EWS-Fli block 54 and DNA binding inactive.
`C[C@H](CO)N1C[C@H](C)[C@@H](CN(C)C(=O)c2cccnc2)Oc2cc(C#CC3(O)CCCC3)ccc2S1(=O)=O` gave PGC1a acetyl inh inactive, PAX8 reporter inactive, FGF22 binding inactive and EWS-Fli block inactive.
For Cc1nc(N)nc(N)c1/C=C/C(C)(C)c1ccc(Cl)cc1 the results were PGC1a acetyl inh inactive, PAX8 reporter 68, FN deposition inh inactive, FGF22 binding inactive, HIV Env fusion inactive, EWS-Fli block 59 and DNA binding inactive.
Screening CCCCc1c(Cc2ccccc2)ncn1CCc1ccccc1OC returned PAX8 reporter 62.4, FN deposition inh inactive, FGF22 binding inactive, HIV Env fusion 58.2, EWS-Fli block 54.5 and DNA binding inactive.
For COCc1cc(C)nc2sc(C(=O)NCCO)c(-n3cccc3)c12 the results were PAX8 reporter inactive, FGF22 binding inactive, HIV Env fusion inactive, EWS-Fli block 60.6 and DNA binding inactive.
O=c1ccc2ccccc2c2ccccc12 was read as PAX8 reporter 88.4, FN deposition inh inactive, FGF22 binding inactive, HIV Env fusion inactive, EWS-Fli block 63.0 and DNA binding inactive.
Screening C[C@@H]1CN([C@@H](C)CO)S(=O)(=O)c2ccc(/C=C/c3ccccc3)cc2O[C@H]1CN(C)C(=O)NC1CCCCC1 returned PGC1a acetyl inh inactive, PAX8 reporter inactive, FGF22 binding inactive and EWS-Fli block inactive.
O=C(NCc1ccccn1)c1ccc(CNS(=O)(=O)c2cccc(Cl)c2)cc1 was read as PGC1a acetyl inh inactive, PAX8 reporter inactive, FGF22 binding inactive, HIV Env fusion inactive, EWS-Fli block 58.3 and DNA binding inactive.
O=C(c1cccc(S(=O)(=O)NCc2ccccc2)c1)N1CCN(c2ccccc2)CC1 was read as PGC1a acetyl inh inactive, PAX8 reporter inactive, FN deposition inh inactive, FGF22 binding inactive, HIV Env fusion inactive, EWS-Fli block 51.8 and DNA binding inactive.
C[C@@H]1CN([C@@H](C)CO)C(=O)Cc2cc(NS(=O)(=O)c3cn(C)cn3)ccc2O[C@H]1CN(C)C(=O)Nc1ccc(F)cc1 was read as PGC1a acetyl inh inactive, FN deposition inh inactive, FGF22 binding inactive, HIV Env fusion inactive and EWS-Fli block inactive.
`C(=N\Nc1ccc2ccccc2n1)/c1ccc2c(c1)OCCO2` gave PGC1a acetyl inh inactive, PAX8 reporter 73.0, FN deposition inh inactive, FGF22 binding inactive, HIV Env fusion inconclusive, EWS-Fli block 85.9 and DNA binding inactive.
Screening C(=Cc1c[nH]c2ccccc12)c1ccc2ccccc2n1 returned PGC1a acetyl inh inactive, PAX8 reporter inactive, FN deposition inh inactive, FGF22 binding inactive, HIV Env fusion inactive, EWS-Fli block 67 and DNA binding inactive.

Source: PubChem BioAssay
